Assay outcomes: PubChem BioAssay, several laboratories
Sampled rows, rich in hits. Any-hit rate of the full collection: about 0.94%.
HEK293 NFkB inh = inhibitors of PMA/ionomycin-induced NF-kB reporter, primary screen, antigen receptor NF-kB inhibitor project, cell-based, HEK-293 luciferase reporter, luminescence. inhibition, % at 3 µM. actives 0.21% (n = 62,000). HEK-293 NF-kB luciferase reporter;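 active = inhibition above the mean of all tested compounds plus 3 SD, cut at about 40% in these data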;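 note: 0% = stimulated DMSO wells and 100% = 10 µM reference inhibitor 5653914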
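Material: HEK-293 cells with stable firefly luciferase reporter driven by four HIV NF-kB elements / Also added: PMA plus ionomycin mix as NF-kB-activating stimulus / Compound dosing: 3 µM once, 0.30% DMSO / Times: 1 h pretreatment, 16 h stimulation, 37 °C / Signal: luminescence / Evaluation: per-plate % inhibition versus controls / Benchmarks: DMSO and 10 µM reference inhibitor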
ROCK2 blocker = inhibitors of human ROCK2 kinase, primary screen, biochemical, high-throughput, luminescence; Rho-associated protein kinase 2 (Homo sapiens), O75116; purified ROCK2, Kinase-Glo ATP depletion luminescence; inhibition, % at 6 µM; actives 0.35% (n = 60,000); AID 604, 2007;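 active = inhibition above the screen-wide mean inhibition plus 3 SD, cut at about 18% in these data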;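 note: plate controls were DMSO wells for no effect and Y-27632 control wells after no-enzyme background subtraction for full effect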
PKA kinase inh = inhibitors of human PKA kinase activity, primary screen, biochemical, ATP-depletion luminescence, Kemptide substrate | AID 524, 2006 | cAMP-dependent protein kinase catalytic subunit alpha (Homo sapiens), P17612 | PKA Kemptide phosphorylation, Kinase-Glo ATP luminescence | inhibition, % at 6 µM | actives 0.1% (n = 65,000);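 active = inhibition above the screen-wide mean inhibition plus 3 SD, cut at about 21% in these data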
JNK3 blocker = JNK3 kinase activity inhibitors, primary screen, biochemical, human, purified enzyme | Mitogen-activated protein kinase 10 (Homo sapiens), P53779 | HTS | inhibition, % at 8 µM | actives 0.61% (n = 60,000) | AID 746, 2007; in the data active = inhibition above about 17%;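 note: 0% = DMSO and 100% = reference inhibitor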
Target sequence (P53779 whole entry, looked up): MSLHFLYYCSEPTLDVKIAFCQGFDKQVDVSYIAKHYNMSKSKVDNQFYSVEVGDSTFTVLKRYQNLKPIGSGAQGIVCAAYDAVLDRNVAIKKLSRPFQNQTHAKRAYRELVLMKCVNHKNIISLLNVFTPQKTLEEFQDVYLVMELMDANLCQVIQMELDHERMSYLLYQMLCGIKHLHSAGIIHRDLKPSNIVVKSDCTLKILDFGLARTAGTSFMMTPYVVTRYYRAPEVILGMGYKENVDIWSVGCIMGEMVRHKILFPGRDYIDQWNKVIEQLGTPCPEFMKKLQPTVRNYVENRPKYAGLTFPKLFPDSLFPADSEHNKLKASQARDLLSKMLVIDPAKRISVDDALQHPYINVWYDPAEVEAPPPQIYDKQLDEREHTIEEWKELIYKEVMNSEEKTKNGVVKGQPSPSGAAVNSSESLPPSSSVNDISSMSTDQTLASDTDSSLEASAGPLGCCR
TNAP act DEA = human TNAP enzyme activators, primary screen, biochemical, luminescent, intermediate phosphate acceptor level. 64,000 tested, under 10 active. activation factor at 20 µM. purified TNAP, CDP-star luminescence, 100 mM DEA, 30 min; stronger effect = higher value; scale: 0 levamisole-inhibited, 1 vehicle-only enzyme;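 active = activation factor of at least 2 at 20 µM, relative to controls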
Hsp90 inh = tumor Hsp90 inhibitors, primary screen, cell lysate, fluorescence polarization, NCI-N417 lysate | Heat shock protein HSP 90-alpha (Homo sapiens), P07900 | Cy3B-geldanamycin FP displacement | inhibition, % at 30 µM | actives 0.35% (n = 64,000);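 active = inhibition above 50%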;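 note: 0% = tracer plus lysate wells and 100% = tracer alone without lysate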
* hit, by the source's call; i = inactive; · = no result given.

SMILES | HEK293 NFkB inh | ROCK2 blocker | PKA kinase inh | JNK3 blocker | TNAP act DEA | Hsp90 inh
CCOc1ncccc1C(=O)OCc1cc(=O)n2c(n1)sc1ccccc12 | 13 | 5 | 10 | 9 | 0.9 | -4
COc1ccc(OC)c(NC(=O)[C@H]2CC=CC[C@H]2C(=O)O)c1 | 18 | 1 | 3 | -9 | 0.9 | 6
Clc1ccccc1-c1nn2c(-c3ccncc3)nnc2s1 | 4 | 19* | 18 | 7 | 0.9 | -1
N=S(=O)(O)Cc1noc2ccccc12 | · | · | · | · | · | 2
Clc1ccccc1-c1nnc2sc(-c3ccncc3)nn12 | 0 | 23* | 11 | 3 | 1 | -7
Cc1ccc(C(=O)NCCn2cc(SCC(=O)Nc3cc(C)on3)c3ccccc32)cc1 | 47* | 7 | -4 | -7 | 0.9 | 0
Cc1c(C(=O)N2CCCCC2)sc(NC(=O)C2CC2)c1C#N | 18 | 3 | 4 | 3 | 0.8 | -2
COc1ccc(-n2cnc3cc(NCc4cccs4)ccc32)cc1 | 5 | 0 | 4 | 1 | 1 | -6
CN(c1ccc(C(=O)Nc2nccs2)cc1)S(=O)(=O)c1ccccc1 | 1 | 4 | 10 | 28* | 0.9 | 0
O=c1onc2n1-c1cc(Br)ccc1OC2 | · | · | · | · | · | -1
O=C(O)CC1CCCc2ccccc2C1O (stereo not drawn) | · | · | · | · | · | -5
O=C(Nc1ccc(N2CCOCC2)cc1)c1cnsn1 | 42* | -1 | 4 | -1 | 1 | 10
O=C(CN(Cc1ccco1)C(=O)CNS(=O)(=O)c1ccc(F)cc1)NCc1ccc(F)cc1 | 9 | 2 | -1 | 1 | 6.1* | -4
CCCOc1c(OC)cccc1C1CC(=O)Nc2cc(OC)c(OC)c(OC)c21 (stereo not drawn) | 98* | -2 | 2 | -3 | 1 | -1
CCCCCCCCCCCCCCCC(=O)OC(CC(=O)O)C[N+](C)(C)C (stereo not drawn) | · | · | · | · | · | -1
O=c1c2ccccc2nc(-c2ccco2)n1CCCn1ccnc1 | 3 | 12 | 2 | 18* | 0.8 | -5
COc1cc(N)c2ncccc2c1 | · | · | · | · | · | 17
COc1ccc(N2C(=O)CSC23C(=O)N2CCCc4cccc3c42)cc1 (stereo not drawn) | 1 | 7 | -1 | 2 | 1 | 67*
Cn1c(C(=O)N2CCCC(C(=O)O)C2)cc2sccc21 (stereo not drawn) | -6 | 3 | 4 | 0 | 0.9 | 1
c1coc(-c2nc3c4c5c(sc4ncn3n2)CCCC5)c1 | 4 | 6 | 4 | 1 | 1 | 4
CN(C)CCCNc1ccc(N(O)O)c2cccnc12 | · | · | · | · | · | 7
c1cncc(-c2nc(-c3ccc4c(c3)OCO4)cs2)c1 | -6 | · | -2 | · | 0.9 | 0
O=C(CCCn1c(=O)[nH]c2cc(Cl)ccc2c1=O)NCC1CCCO1 (stereo not drawn) | 7 | 4 | 3 | 23* | 0.9 | -1
Nc1c(S(=O)(=O)c2cccc(Cl)c2)c2nc3ccccc3nc2n1/N=C/c1ccc(O)c(O)c1 | 7 | 1 | 31* | -2 | 0.9 | 59*
O=C1NCCCC2c3cc(O)c4ccccc4c3OC12N1CCCCC1 (stereo not drawn) | 31 | -3 | -2 | 3 | 1 | 95*
SMILES | HEK293 NFkB inh | ROCK2 blocker | PKA kinase inh | JNK3 blocker | TNAP act DEA | Hsp90 inh
NC(=O)C(=O)O | · | · | · | · | · | 0
CCN(CC)CCCNc1cc(OC)cc2ccc(OC)nc12 | · | · | · | · | · | 67*
N#Cc1c(N)nc(SCc2ccncc2)c(C#N)c1-c1cccs1 | 31 | 4 | 1 | 21* | 0.8 | -4
CC1=CC(=C2C(=O)c3ccccc3C2=O)C=C(C)N1Cc1ccco1 | 7 | 0 | -4 | 34* | 0.9 | -2
Cn1c(SCc2ccc(Br)cc2)nnc1-c1ccncc1 | 18 | 17 | 25* | -4 | 1 | -1
COc1ccc(CNC(=O)COC(=O)c2n[nH]c3ccccc23)cc1OC | 1 | 7 | 8 | 14 | 0.8 | -5
O=c1ccc2ccc(O)c(O)c2o1 | · | · | · | · | · | 69*
O=C(c1ccc(Cl)cc1)N1CCN(c2nc(N3CCCCC3)nc(N3CCCCC3)n2)CC1 | · | · | · | · | 1 | ·
Cc1c(C(=O)N2CCCCC2)sc(N)c1C#N | 12 | 26* | -2 | -1 | 0.9 | 2
COC(=O)c1sccc1NC(=O)C1CC=CCC1C(=O)O (stereo not drawn) | 13 | 9 | 13 | 28* | 0.9 | 2
Cn1c(=O)n(CCc2ccccc2)c(=O)c2c1nc1n2CCCN1c1ccc(F)cc1 | 10 | -5 | 3 | 3 | 0.9 | 1
C[C@@H](NC(=O)/C(C#N)=C/c1ccc(O)c(O)c1)c1ccccc1 | · | · | · | · | · | 77*
N#CCCSc1ccccc1NC(=O)c1ccc(S(=O)(=O)N2CCCC2)cc1 | -2 | 7 | 12 | -1 | 1 | -1
Cc1ccc(C(=O)O[C@H](C(=O)O)[C@H](OC(=O)c2ccc(C)cc2)C(=O)O)cc1 (tested in a mixture with another compound) | · | · | · | · | · | -1
CNC(=O)[C@H]1O[C@@H](n2cnc3c(N)ncnc32)C(O)[C@H]1O (stereo partly drawn) | · | · | · | · | · | 22
CCn1c(=O)cc(SCC(=O)Nc2ccccc2N2CCN(C)CC2)c2ccccc21 | 0 | -2 | 3 | 2 | 0.9 | -2
CCOC(=O)c1oc2c(C)c(O)ccc2c(=O)c1-c1nncn1-c1ccccc1 | 0 | 0 | 6 | -6 | 0.9 | 1
Cn1c(C(=O)N2CCCC(C(=O)N3CCN(C(=O)c4ccco4)CC3)C2)cc2sccc21 (stereo not drawn) | -2 | 84* | -7 | -3 | 0.9 | -1
Cc1nnc(SCCn2c(Br)nc3c2c(=O)n(C)c(=O)n3C)s1 | 22 | 6 | 9 | -9 | 0.9 | -2
CCN(CC)CCNC(=O)CCn1c(=S)[nH]c2cc3c(cc2c1=O)OCO3 | 3 | · | 0 | · | 0.8 | -2
CCC1(CC)C(=O)N=C2c3ccccc3C(=O)N21 | 19 | -1 | 6 | 0 | 0.9 | -1
CCCc1nc(SCC(=O)Nc2cc(C)on2)c2ccccc2n1 | 22 | 0 | -1 | 21* | 1 | 0
COc1ccc(C(=O)n2nc(-c3ccccc3)nc2N)cc1OC | 17 | 12 | 6 | 49* | 0.8 | 1
CCCc1cc(-c2[nH]ncc2-c2ccc3c(c2)OCCCO3)c(O)cc1O | 14 | 9 | 5 | 8 | 1.1 | 78*
COC(=O)c1c(NC(=O)Cc2cccs2)sc(C)c1C | 7 | 2 | 1 | 18* | 0.9 | ·
